Data reported in ChEMBL document CHEMBL1926621, “New potent 5-HT(2A) receptor ligands containing an N'-cyanopicolinamidine nucleus: Synthesis and in vitro pharmacological evaluation” (Eur J Med Chem, 2012).

What was measured:
[1] = molecular target: T1, Adrenergic receptor alpha-1 (Rattus norvegicus, UniProt P15823+P23944+P43140); experiment: Displacement of [3H]prazosin from rat brain cortex adrenergic alpha1 receptor after 30 mins by liquid scintillation counting
T1 sequence (P15823 whole entry): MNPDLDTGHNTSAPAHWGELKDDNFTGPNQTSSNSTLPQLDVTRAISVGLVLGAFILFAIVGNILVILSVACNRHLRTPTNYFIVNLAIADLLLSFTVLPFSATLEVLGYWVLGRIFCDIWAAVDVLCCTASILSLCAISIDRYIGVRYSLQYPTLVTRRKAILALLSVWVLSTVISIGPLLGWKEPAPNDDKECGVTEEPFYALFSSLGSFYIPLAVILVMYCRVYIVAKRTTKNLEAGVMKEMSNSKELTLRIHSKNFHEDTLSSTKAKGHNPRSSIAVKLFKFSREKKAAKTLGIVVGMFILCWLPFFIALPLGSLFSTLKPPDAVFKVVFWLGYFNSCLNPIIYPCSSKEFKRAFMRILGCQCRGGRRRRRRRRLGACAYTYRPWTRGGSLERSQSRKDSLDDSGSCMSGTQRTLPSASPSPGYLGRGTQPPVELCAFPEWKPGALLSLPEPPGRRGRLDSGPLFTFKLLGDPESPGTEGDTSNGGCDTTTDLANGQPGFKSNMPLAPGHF
T1 sequence (P23944 whole entry): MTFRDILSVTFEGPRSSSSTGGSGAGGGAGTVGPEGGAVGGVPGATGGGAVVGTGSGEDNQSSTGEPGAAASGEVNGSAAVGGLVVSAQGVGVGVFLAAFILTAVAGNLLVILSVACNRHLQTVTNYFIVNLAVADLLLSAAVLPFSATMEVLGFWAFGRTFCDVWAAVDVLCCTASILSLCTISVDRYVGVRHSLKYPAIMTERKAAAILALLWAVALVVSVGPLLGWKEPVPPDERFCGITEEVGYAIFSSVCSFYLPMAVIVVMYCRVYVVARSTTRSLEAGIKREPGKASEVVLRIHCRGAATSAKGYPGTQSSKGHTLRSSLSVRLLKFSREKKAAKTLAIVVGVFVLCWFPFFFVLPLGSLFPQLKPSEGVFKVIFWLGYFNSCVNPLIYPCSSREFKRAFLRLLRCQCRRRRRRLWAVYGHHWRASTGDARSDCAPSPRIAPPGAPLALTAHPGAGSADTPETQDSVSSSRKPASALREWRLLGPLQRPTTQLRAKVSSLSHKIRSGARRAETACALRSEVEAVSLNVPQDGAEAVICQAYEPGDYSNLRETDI
T1 sequence (P43140 whole entry): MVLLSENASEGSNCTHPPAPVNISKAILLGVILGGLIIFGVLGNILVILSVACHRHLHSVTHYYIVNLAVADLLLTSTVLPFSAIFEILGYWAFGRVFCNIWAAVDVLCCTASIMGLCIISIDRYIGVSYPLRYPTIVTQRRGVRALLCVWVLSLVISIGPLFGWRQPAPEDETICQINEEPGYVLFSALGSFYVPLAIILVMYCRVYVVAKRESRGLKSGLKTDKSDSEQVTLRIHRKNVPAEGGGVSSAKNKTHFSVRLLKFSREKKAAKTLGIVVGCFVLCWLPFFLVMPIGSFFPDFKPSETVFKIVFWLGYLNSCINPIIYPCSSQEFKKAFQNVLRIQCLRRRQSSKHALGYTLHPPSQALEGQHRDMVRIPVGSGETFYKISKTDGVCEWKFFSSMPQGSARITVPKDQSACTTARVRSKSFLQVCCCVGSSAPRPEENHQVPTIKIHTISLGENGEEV
In short: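 Brain cortex homogenized in 50 mM Tris-HCl pH 7.2, spun twice at 50,000 g, resuspended in Tris-HCl pH 7.4. 0.4 nM [3H]prazosin final, 10 mg fresh tissue, 30 min at 25 °C. Nonspecific binding with phentolamine. GF/B filtration. Ki by Cheng-Prusoff from six-point triplicate curves.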

[2] = molecular target: 5-hydroxytryptamine receptor 2A (Rattus norvegicus) (UniProt P14842); experiment: Displacement of [3H]ketanserin from Sprague-Dawley rat brain cortex serotonin 5-HT2A receptor at 0.0000001 uM after 15 mins by liquid scintillation counting
[3] = molecular target: 5-hydroxytryptamine receptor 2A (Rattus norvegicus) (UniProt P14842); experiment: Displacement of [3H]ketanserin from Sprague-Dawley rat brain cortex serotonin 5-HT2A receptor at 0.001 uM after 15 mins by liquid scintillation counting
[4] = molecular target: T2, Adrenergic receptor alpha-2 (Rattus norvegicus, UniProt P22086+P19328+P22909); experiment: Displacement of [3H]yohimbine from rat brain cortex adrenergic alpha2 receptor after 30 mins by liquid scintillation counting
T2 sequence (P22086 whole entry): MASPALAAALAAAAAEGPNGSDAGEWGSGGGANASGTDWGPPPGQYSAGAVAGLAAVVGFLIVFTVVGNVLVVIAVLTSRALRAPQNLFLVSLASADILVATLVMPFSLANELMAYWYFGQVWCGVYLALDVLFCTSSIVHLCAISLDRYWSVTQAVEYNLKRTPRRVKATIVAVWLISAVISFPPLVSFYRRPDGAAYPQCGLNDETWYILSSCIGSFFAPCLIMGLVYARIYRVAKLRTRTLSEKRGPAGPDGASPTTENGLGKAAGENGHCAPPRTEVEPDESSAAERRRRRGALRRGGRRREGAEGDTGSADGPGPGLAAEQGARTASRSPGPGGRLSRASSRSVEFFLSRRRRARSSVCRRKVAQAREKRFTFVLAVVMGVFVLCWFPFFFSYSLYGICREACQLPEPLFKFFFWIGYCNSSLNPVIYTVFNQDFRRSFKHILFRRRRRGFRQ
T2 sequence (P19328 whole entry): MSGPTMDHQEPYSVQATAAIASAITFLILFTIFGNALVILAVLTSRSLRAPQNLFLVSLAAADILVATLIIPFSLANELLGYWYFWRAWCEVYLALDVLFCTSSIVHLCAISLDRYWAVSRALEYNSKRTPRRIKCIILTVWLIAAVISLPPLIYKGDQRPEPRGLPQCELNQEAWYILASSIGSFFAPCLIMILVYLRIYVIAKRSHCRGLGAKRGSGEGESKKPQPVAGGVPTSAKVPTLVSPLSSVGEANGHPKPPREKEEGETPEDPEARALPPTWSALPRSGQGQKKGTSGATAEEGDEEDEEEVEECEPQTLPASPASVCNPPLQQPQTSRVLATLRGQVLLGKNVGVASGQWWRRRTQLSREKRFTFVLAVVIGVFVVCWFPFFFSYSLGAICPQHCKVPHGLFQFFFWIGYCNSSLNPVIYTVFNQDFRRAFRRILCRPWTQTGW
T2 sequence (P22909 whole entry): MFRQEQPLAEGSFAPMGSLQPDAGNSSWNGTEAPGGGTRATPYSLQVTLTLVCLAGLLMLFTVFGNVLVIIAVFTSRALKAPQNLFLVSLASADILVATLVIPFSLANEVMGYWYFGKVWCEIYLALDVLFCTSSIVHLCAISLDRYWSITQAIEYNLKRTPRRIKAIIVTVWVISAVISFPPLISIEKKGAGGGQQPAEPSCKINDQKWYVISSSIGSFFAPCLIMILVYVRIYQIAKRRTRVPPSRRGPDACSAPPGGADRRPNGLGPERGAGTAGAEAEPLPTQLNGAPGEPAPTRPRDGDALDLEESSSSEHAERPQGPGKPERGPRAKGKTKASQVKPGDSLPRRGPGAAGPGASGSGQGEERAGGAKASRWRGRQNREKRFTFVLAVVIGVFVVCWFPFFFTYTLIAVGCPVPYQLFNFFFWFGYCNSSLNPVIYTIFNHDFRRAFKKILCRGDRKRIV
In short: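 Cortex homogenized in 5 mM Tris-HCl, 5 mM EDTA pH 7.3, spun three times at 50,000 g, resuspended in 50 mM Tris-HCl, 0.5 mM EDTA pH 7.5. [3H]yohimbine 1 nM final, 10 mg fresh tissue, 30 min at 25 °C. Phentolamine defined nonspecific binding. Ki by Cheng-Prusoff.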

[5] = molecular target: 5-hydroxytryptamine receptor 2A (Rattus norvegicus) (UniProt P14842); experiment: Displacement of [3H]ketanserin from Sprague-Dawley rat brain cortex serotonin 5-HT2A receptor at 0.00001 uM after 15 mins by liquid scintillation counting

Sequence of 5-hydroxytryptamine receptor 2A (Rattus norvegicus) (P14842 whole entry): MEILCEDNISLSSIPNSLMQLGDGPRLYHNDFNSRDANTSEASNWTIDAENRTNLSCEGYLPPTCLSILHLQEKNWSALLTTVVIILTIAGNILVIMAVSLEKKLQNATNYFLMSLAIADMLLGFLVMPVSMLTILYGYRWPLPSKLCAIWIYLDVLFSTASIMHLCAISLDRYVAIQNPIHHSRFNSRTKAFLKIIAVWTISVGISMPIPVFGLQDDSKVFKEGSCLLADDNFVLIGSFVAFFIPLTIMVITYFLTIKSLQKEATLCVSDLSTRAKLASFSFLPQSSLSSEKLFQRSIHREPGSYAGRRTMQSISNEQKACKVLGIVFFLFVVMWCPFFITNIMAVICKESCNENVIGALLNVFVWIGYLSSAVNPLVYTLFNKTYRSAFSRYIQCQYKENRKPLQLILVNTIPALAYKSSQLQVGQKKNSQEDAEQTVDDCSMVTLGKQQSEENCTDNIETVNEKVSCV

For `N#C/N=C(\NCCCN1CCN(c2cccc(Cl)c2)CC1)c1ccccn1`, the Ki [1] was 0.174 µM, the inhibition [2] was 45.3% and the inhibition [3] was 95.1%. For the same compound, the Ki [4] was 1.36 µM and the inhibition [5] was 68.8%.
